Measured values from different studies.
Lines come from different studies, so protocols differ.
Target: Dual specificity protein kinase CLK3 (CLK3, Homo sapiens, UniProt P49761)

| SMILES | read-out | mode | method | tested at | measurement | value |
| --- | --- | --- | --- | --- | --- | --- |
| CCC1(CC)NC(=O)c2c(c3ccc(Cl)c(Cl)c3n2C)C1C#N (stereo not drawn) | thermal stability |  | DSF | 10 µM | ΔTm | 0.3 °C |
| Cc1nccc(COC(=O)N2C[C@@H]3[C@@H](CNC(=O)c4ccc5[nH]nnc5c4)[C@@H]3C2)n1 | cell-free assay |  | competition with immobilised ligand | 1 µM | remaining binding | 90% |
| CCN(CC)CCNC(=O)c1c(C)[nH]c(/C=C2\C(=O)Nc3ccc(F)cc32)c1C | enzyme activity | inhibitor |  | 0.3 µM | inhibition | -1% |
| Clc1ccc(Nc2nnc(Cc3ccncc3)c3ccccc23)cc1 | cell-free assay |  |  | 0.5 µM | remaining signal | 105% |
| CN1CC(Oc2cnc(C#N)cc2-c2ccn3nc(NC(=O)C4CC4)cc3c2)C1 | enzyme activity | inhibitor |  | 1 µM | inhibition | -5% |
| CN(C)c1ncnc(-c2ccc3nc(Nc4cc(CN5CCN(C(=O)CC(F)(F)F)CC5)ccn4)[nH]c3c2)c1Cl | cell-free assay |  | competition with immobilised ligand | 1 µM | remaining binding | 100% |
| CCCOc1ccc(OC)c(F)c1C(=O)c1ccc(C(=O)N[C@@H]2CNC[C@H]2NC(=O)c2ccc3[nH]ncc3c2)cc1 | enzyme activity | inhibitor |  | 10 µM | remaining activity | 105% |
| Cn1c2c(Cl)c(Cl)ccc2c2cc(N)[nH]c(=O)c21 | thermal stability |  | DSF | 10 µM | ΔTm | 0.6 °C |
| CC(C)(C)c1nc(-c2cccc(NS(=O)(=O)c3c(F)cccc3F)c2F)c(-c2ccnc(N)n2)s1 | enzyme activity | inhibitor | radiometric | 1 µM | remaining activity | 74% |
| COc1cc(Nc2c(C#N)cnc3cc(OCCCN4CCN(C)CC4)c(OC)cc23)c(Cl)cc1Cl | cell-free assay |  |  | 0.5 µM | remaining signal | 94.9% |
| Cn1c2c(c3ccc(Cl)c(Cl)c31)C(C#N)C1(CCCCC1)NC2=O (racemic) | thermal stability |  | DSF | 10 µM | ΔTm | 0.4 °C |
| Cc1ccc(C(=O)Nc2ccc(CN3CCN(C)CC3)c(C(F)(F)F)c2)cc1C#Cc1cnc2cccnn12 | enzyme activity | inhibitor |  | 23.5 nM | remaining activity | 77% |
| Cn1c2c(c3ccc(Cl)c(Cl)c31)C(C#N)C1(CCCC1)NC2=O (stereo not drawn) | thermal stability |  | DSF | 10 µM | ΔTm | 0.3 °C |
| Cc1cc(NC(=O)c2cccc3cc(-c4cccc5[nH]nc(N)c45)ccc23)ccc1F | enzyme activity | inhibitor |  | 0.1 µM | activity vs control | 97% |
| CO[C@@H](C)c1c(Nc2ccc([C@H](N(C)C(=O)C3CCS(=O)(=O)CC3)C(F)(F)F)cc2)cnc2cc(Cl)nn12 | cell-free assay |  | competition with immobilised ligand | 1 µM | remaining binding | 87% |
| CCCS(=O)(=O)Nc1ccc(F)c(C(=O)c2c[nH]c3ncc(-c4ccc(Cl)cc4)cc23)c1F | enzyme activity | inhibitor |  | 1 µM | inhibition | < 10% |
| C[C@@H]1CN(c2cc(-c3nn(C)c4ccc(OC5(C)CC5)cc34)ncn2)C[C@H](C)O1 | cell-free assay |  | competition with immobilised ligand | 1 µM | remaining binding | 98% |
| Cc1sc(C(=O)NC2COC2)cc1-n1cc(NC(=O)Nc2c(F)cccc2Cl)cn1 | enzyme activity | inhibitor |  | 10 µM | remaining activity | 99.6% |
| O=C1NC(=O)c2cc(Nc3ccc(F)cc3)c(Nc3ccc(F)cc3)cc21 | cell-free assay |  |  | 0.5 µM | remaining signal | 93.7% |
| Cc1ccc(NC(=O)c2ccc(C)c(C(F)(F)F)c2)cc1C#Cc1nn(C2CCC(O)CC2)c2ncnc(N)c12 (stereo not drawn) | cell-free assay |  |  | 10 µM | remaining signal | 83% |
| COc1ccc2c(O[C@@H]3C[C@H]4C(=O)N[C@]5(C(=O)O)CC5/C=C\CCCCC[C@H](NC(=O)OC5CCCC5)C(=O)N4C3)cc(-c3csc(NC(=O)C(C)C)n3)nc2c1C (stereo partly drawn) | cell-free assay |  | competition with immobilised ligand | 1 µM | remaining binding | 100% |
| COc1cc2ncnc(Nc3ccc(Oc4ccccc4)cc3C)c2cc1OC | enzyme activity | inhibitor |  | 1 µM | inhibition | 5% |
| N#CCCc1ccc2c(c1)-c1[nH]c3ccc([N+](=O)[O-])cc3c1CC(=O)N2 | cell-free assay |  |  | 0.5 µM | remaining signal | 108% |
| CNC(=O)c1cc(Oc2ccc(NC(=O)Nc3ccc(Cl)c(C(F)(F)F)c3)cc2)ccn1 | enzyme activity | inhibitor |  | 10 µM | inhibition | 13% |
| O=C(N[C@H]1CCCCC/C=C\C2C[C@@]2(C(=O)O)NC(=O)[C@@H]2C[C@@H](Oc3ccncc3)CN2C1=O)OC1CCCC1 (stereo partly drawn) | binding |  | competition with immobilised ligand | 1 µM | remaining binding | 93% |
| O=C(Nc1cnn(-c2csc(C(=O)NC3COC3)c2)c1)Nc1ccccc1Cl | enzyme activity | inhibitor |  | 5 µM | remaining activity | 120% |
| CCS(=O)(=O)c1cc2cc(C[C@](O)(CC(C)(C)c3ccc(F)cc3C(N)=O)C(F)(F)F)[nH]c2cn1 | cell-free assay |  | competition with immobilised ligand | 1 µM | remaining binding | 100% |
| Cc1ccc(Nc2nccc(N(C)c3ccc4c(C)n(C)nc4c3)n2)cc1S(N)(=O)=O | enzyme activity | inhibitor |  | 10 µM | inhibition | 32% |
| Nc1cnc(N2CCc3cc(S(=O)(=O)Nc4c(F)cc(Cl)cc4F)cc(N4CCCC4=O)c32)nc1 | cell-free assay |  | competition with immobilised ligand | 1 µM | remaining binding | 74% |
| CCN1/C(=C/C(C)=O)Sc2ccc(OC)cc21 | cell-free assay |  |  | 0.5 µM | remaining signal | 95% |
